Assays:
HeLa [1] = assay: Tested for effect of compound on G0/G1 cell cycle phase and apoptosis in HeLa cells at a dose of 10E-6 for 24 hr; format: functional, Homo sapiens
Method in brief: (§1)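 HeLa cells were grown in DMEM with 10% heat-inactivated FCS and 2 mM L-glutamine at 37 °C in 5% CO2. They were exposed to 10^-6 to 10^-8 M for 24, 48 or 72 h. Then (3-5)×10^5 cells were fixed overnight in 70% ethanol at 4 °C, PBS-washed, and given 1 mg/mL RNase A plus 20 µg/mL propidium iodide for 1 h at room temperature. DNA content was read by flow cytometry. Sub-G1 (hypodiploid) % counted as apoptotic. Untreated controls were run in parallel. Representative of three independent experiments.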

HeLa [2] = assay: Tested for effect of compound on G2/M cell cycle phase and apoptosis in HeLa cells at a dose of 10E-8 for 24 hr; format: functional, Homo sapiens
Method in brief: (§2)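 HeLa cells grown in DMEM with 10% heat-inactivated FCS, 2 mM L-glutamine, penicillin and gentamicin at 37 °C, 5% CO2. Exposed to compound at 10^-6 to 10^-8 M for 24, 48 or 72 h, untreated controls run in parallel. (3-5) × 10^5 cells fixed overnight in 70% ethanol at 4 °C, then RNase A plus propidium iodide. Phase fractions measured by flow cytometry, with sub-G1 (hypodiploid) cells counted as apoptotic. Three independent experiments.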

HeLa [3] = assay: Tested for effect of compound on Sub-G1 cell cycle phase and apoptosis in HeLa cells at a dose of 10E-8 for 24 hr; format: functional, Homo sapiens; method in brief: as §2
HeLa [4] = assay: Tested for effect of compound on G0/G1 cell cycle phase and apoptosis in HeLa cells at a dose of 10E-6 for 72 hr; format: functional, Homo sapiens; method in brief: as §1
HeLa [5] = assay: Tested for effect of compound on S cell cycle phase and apoptosis in HeLa cells at a dose of 10E-6 for 48 hr; format: functional, Homo sapiens; method in brief: as §2
HeLa [6] = assay: Tested for effect of compound on Sub-G1 cell cycle phase and apoptosis in HeLa cells at a dose of 10E-7 for 72 hr; format: functional, Homo sapiens; method in brief: as §2
HeLa [7] = assay: Tested for effect of compound on S cell cycle phase and apoptosis in HeLa cells at a dose of 10E-7 for 72 hr; format: functional, Homo sapiens; method in brief: as §2
HeLa [8] = assay: Tested for effect of compound on S cell cycle phase and apoptosis in HeLa cells at a dose of 10E-6 for 24 hr; format: functional, Homo sapiens; method in brief: as §2
HeLa [9] = assay: Tested for effect of compound on S cell cycle phase and apoptosis in HeLa cells at a dose of 10E-8 for 48 hr; format: functional, Homo sapiens; method in brief: as §2
HeLa [10] = assay: Tested for effect of compound on G0/G1 cell cycle phase and apoptosis in HeLa cells at a dose of 10E-8 for 72 hr; format: functional, Homo sapiens; method in brief: as §1
HeLa [11] = assay: Tested for effect of compound on S cell cycle phase and apoptosis in HeLa cells at a dose of 10E-8 for 72 hr; format: functional, Homo sapiens; method in brief: as §2
HeLa [12] = assay: Tested for effect of compound on G0/G1 cell cycle phase and apoptosis in HeLa cells at a dose of 10E-8 for 24 hr; format: functional, Homo sapiens; method in brief: as §1
HeLa [13] = assay: Tested for effect of compound on S cell cycle phase and apoptosis in HeLa cells at a dose of 10E-8 for 24 hr; format: functional, Homo sapiens; method in brief: as §2
HeLa [14] = assay: Tested for effect of compound on G2/M cell cycle phase and apoptosis in HeLa cells at a dose of 10E-6 for 72 hr; format: functional, Homo sapiens; method in brief: as §2
HeLa [15] = assay: Tested for effect of compound on Sub-G1 cell cycle phase and apoptosis in HeLa cells at a dose of 10E-8 for 72 hr; format: functional, Homo sapiens; method in brief: as §2
SK-MEL-28 = assay: Tested in vitro for antineoplastic activity against MEL-28 (human melanoma) tumor cell line; format: functional, cell-based
Method in brief: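 MEL-28 cells seeded at 2 × 10^4 cells/well in MEM–10% FCS containing graded compound concentrations. Incubated 4 days at 37 °C, 10% CO2, 98% humidity. Stained with crystal violet and inhibition judged against untreated controls, which were kept in exponential growth. Mean of duplicate wells.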

HeLa [16] = assay: Tested for effect of compound on G0/G1 cell cycle phase and apoptosis in HeLa cells at a dose of 10E-7 for 72 hr; format: functional, Homo sapiens; method in brief: as §1
A549 = assay: In vitro cytotoxicity against A-549 (human lung carcinoma) cell line.; format: functional, cell-based; details: Homo sapiens, A549
HeLa [17] = assay: Tested for effect of compound on Sub-G1 cell cycle phase and apoptosis in HeLa cells at a dose of 10E-8 for 48 hr; format: functional, Homo sapiens; method in brief: as §2
HeLa [18] = assay: Tested for effect of compound on G2/M cell cycle phase and apoptosis in HeLa cells at a dose of 10E-8 for 48 hr; format: functional, Homo sapiens; method in brief: as §2
HeLa [19] = assay: Tested for effect of compound on S cell cycle phase and apoptosis in HeLa cells at a dose of 10E-7 for 24 hr; format: functional, Homo sapiens; method in brief: as §2
HeLa [20] = assay: Tested for effect of compound on G2/M cell cycle phase and apoptosis in HeLa cells at a dose of 10E-8 for 72 hr; format: functional, Homo sapiens; method in brief: as §2
HeLa [21] = assay: Tested for effect of compound on Sub-G1 cell cycle phase and apoptosis in HeLa cells at a dose of 10E-7 for 48 hr; format: functional, Homo sapiens; method in brief: as §2
HeLa [22] = assay: Tested for effect of compound on G2/M cell cycle phase and apoptosis in HeLa cells at a dose of 10E-7 for 48 hr; format: functional, Homo sapiens; method in brief: as §2
HeLa [23] = assay: Tested for effect of compound on Sub-G1 cell cycle phase and apoptosis in HeLa cells at a dose of 10E-6 for 48 hr; format: functional, Homo sapiens; method in brief: as §2
HeLa [24] = assay: Tested for effect of compound on G0/G1 cell cycle phase and apoptosis in HeLa cells at a dose of 10E-6 for 48 hr; format: functional, Homo sapiens; method in brief: as §1
P388 = assay: Tested in vitro for antineoplastic activity against P-388 (lymphoid neoplasm from DBA/2 mouse) tumor cell line; format: functional, cell-based
Method in brief: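 P-388 cells seeded at 1 × 10^4 cells/well in MEM–10% FCS containing graded compound concentrations. Incubated 4 days at 37 °C, 10% CO2, 98% humidity. Inhibition scored by inverted microscopy against untreated controls, which were kept in exponential growth. Mean of duplicate wells.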

HeLa [25] = assay: Tested for effect of compound on G2/M cell cycle phase and apoptosis in HeLa cells at a dose of 10E-6 for 24 hr; format: functional, Homo sapiens; method in brief: as §1
HeLa [26] = assay: Tested for effect of compound on Sub-G1 cell cycle phase and apoptosis in HeLa cells at a dose of 10E-6 for 24 hr; format: functional, Homo sapiens; method in brief: as §2
HeLa [27] = assay: Tested for effect of compound on G2/M cell cycle phase and apoptosis in HeLa cells at a dose of 10E-6 for 48 hr; format: functional, Homo sapiens; method in brief: as §1
HeLa [28] = assay: Tested for effect of compound on G0/G1 cell cycle phase and apoptosis in HeLa cells at a dose of 10E-8 for 48 hr; format: functional, Homo sapiens; method in brief: as §1
HT-29 = assay: In vitro cytotoxicity against HT-29 (human colon carcinoma) cell line.; format: functional, cell-based; details: Homo sapiens, HT-29
HeLa [29] = assay: Tested for effect of compound on Sub-G1 cell cycle phase and apoptosis in HeLa cells at a dose of 10E-7 for 24 hr; format: functional, Homo sapiens; method in brief: as §2
HeLa [30] = assay: Tested for effect of compound on Sub-G1 cell cycle phase and apoptosis in HeLa cells at a dose of 10E-6 for 72 hr; format: functional, Homo sapiens; method in brief: as §2
HeLa [31] = assay: Tested for effect of compound on S cell cycle phase and apoptosis in HeLa cells at a dose of 10E-7 for 48 hr; format: functional, Homo sapiens; method in brief: as §2
HeLa [32] = assay: Tested for effect of compound on S cell cycle phase and apoptosis in HeLa cells at a dose of 10E-6 for 72 hr; format: functional, Homo sapiens; method in brief: as §2
HeLa [33] = assay: Tested for effect of compound on G0/G1 cell cycle phase and apoptosis in HeLa cells at a dose of 10E-7 for 24 hr; format: functional, Homo sapiens; method in brief: as §1
HeLa [34] = assay: Tested for effect of compound on G2/M cell cycle phase and apoptosis in HeLa cells at a dose of 10E-7 for 72 hr; format: functional, Homo sapiens; method in brief: as §2
HeLa [35] = assay: Tested for effect of compound on G0/G1 cell cycle phase and apoptosis in HeLa cells at a dose of 10E-7 for 48 hr; format: functional, Homo sapiens; method in brief: as §1
[36] = Selectivity index is the ratio of IC50 of P-388 cell line to that of HT-29; format: functional
HeLa [37] = assay: Tested for effect of compound on G2/M cell cycle phase and apoptosis in HeLa cells at a dose of 10E-7 for 24 hr; format: functional, Homo sapiens; method in brief: as §2

SMILES: COC(=O)[C@@H]1C(C=O)=Cc2cc3c(cc2[C@H]1c1cc(OC)c(OC)c(OC)c1)OCO3
- Activity (HeLa [1]): 1.2%
- Activity (HeLa [2]): 24.3%
- Activity (HeLa [3]): 1.4%
- Activity (HeLa [4]): 14.1%
- Activity (HeLa [5]): 9.3%
- Activity (HeLa [6]): 50.1%
- Activity (HeLa [7]): 17.3%
- Activity (HeLa [8]): 1.7%
- Activity (HeLa [9]): 10.1%
- Activity (HeLa [10]): 47.4%
- Activity (HeLa [11]): 10.2%
- Activity (HeLa [12]): 58.1%
- Activity (HeLa [13]): 16.2%
- Activity (HeLa [14]): 9.5%
- Activity (HeLa [15]): 3.1%
- IC50 (SK-MEL-28): 230 nM
- Activity (HeLa [16]): 15.1%
- IC50 (A549): 120 nM
- Activity (HeLa [17]): 1.5%
- Activity (HeLa [18]): 29.7%
- Activity (HeLa [19]): 10.4%
- Activity (HeLa [20]): 39.3%
- Activity (HeLa [21]): 10.9%
- Activity (HeLa [22]): 68.2%
- Activity (HeLa [23]): 28.9%
- Activity (HeLa [24]): 17%
- IC50 (P388): 230 nM
- Activity (HeLa [25]): 96%
- Activity (HeLa [26]): 1.1%
- Activity (HeLa [27]): 44.8%
- Activity (HeLa [28]): 58.7%
- IC50 (HT-29): 12 nM
- Activity (HeLa [29]): 1.4%
- Activity (HeLa [30]): 58.9%
- Activity (HeLa [31]): 9.7%
- Activity (HeLa [32]): 17.5%
- Activity (HeLa [33]): 8.1%
- Activity (HeLa [34]): 17.5%
- Activity (HeLa [35]): 11.2%
- Selectivity index [36]: 19
- Activity (HeLa [37]): 80.1%
